What was measured:
[1] = target: Monoamine transporters; Norepininephrine & dopamine (Rattus norvegicus) (UniProt P23977+Q9WTR4); test: Ratio of IC50 value against NE to that of DA transporters; assay type: protein assay
Method in brief: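 Competition binding against 0.5 nM [3H]WIN 35,428 (DA transporter) or 0.5 nM [3H]nisoxetine (NE transporter). The IC50 is the mean ± standard error of three or four experiments, each run in triplicate. Selectivity ratios are NE/DA or 5-HT/DA quotients of the IC50 values.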

[2] = target: T1, Sodium-dependent dopamine transporter (Rattus norvegicus, UniProt P23977); test: Binding affinity at the Dopamine transporter in rat striata by inhibition of 0.5 nM [3H]WIN-35428 binding
T1 sequence (P23977 whole entry): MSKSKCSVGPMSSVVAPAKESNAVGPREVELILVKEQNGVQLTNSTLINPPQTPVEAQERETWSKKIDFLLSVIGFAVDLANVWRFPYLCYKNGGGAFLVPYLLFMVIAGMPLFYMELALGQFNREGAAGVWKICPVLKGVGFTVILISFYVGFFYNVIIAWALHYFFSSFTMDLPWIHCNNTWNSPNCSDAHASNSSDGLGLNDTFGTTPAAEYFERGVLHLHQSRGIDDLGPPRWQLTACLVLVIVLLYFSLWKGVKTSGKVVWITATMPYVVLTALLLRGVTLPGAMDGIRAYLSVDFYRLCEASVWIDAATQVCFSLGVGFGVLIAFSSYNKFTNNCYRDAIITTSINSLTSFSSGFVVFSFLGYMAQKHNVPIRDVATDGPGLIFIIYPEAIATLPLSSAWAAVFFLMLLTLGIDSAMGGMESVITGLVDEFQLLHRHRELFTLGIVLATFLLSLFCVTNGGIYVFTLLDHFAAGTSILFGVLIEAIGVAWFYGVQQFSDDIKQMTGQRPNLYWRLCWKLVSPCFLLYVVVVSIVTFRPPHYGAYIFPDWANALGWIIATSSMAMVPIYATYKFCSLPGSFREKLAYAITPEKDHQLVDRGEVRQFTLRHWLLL

[3] = target: Monoamine transporters; serotonin & dopamine (Rattus norvegicus) (UniProt P31652+P23977); test: Ratio of IC50 value against Serotonin transporter to that of dopamine transporter; assay type: protein assay
Sequence of Monoamine transporters; serotonin & dopamine (Rattus norvegicus) (P23977 whole entry, looked up): as the sequence (P23977 whole entry) above
Sequence of Monoamine transporters; serotonin & dopamine (Rattus norvegicus) (P31652 whole entry, looked up): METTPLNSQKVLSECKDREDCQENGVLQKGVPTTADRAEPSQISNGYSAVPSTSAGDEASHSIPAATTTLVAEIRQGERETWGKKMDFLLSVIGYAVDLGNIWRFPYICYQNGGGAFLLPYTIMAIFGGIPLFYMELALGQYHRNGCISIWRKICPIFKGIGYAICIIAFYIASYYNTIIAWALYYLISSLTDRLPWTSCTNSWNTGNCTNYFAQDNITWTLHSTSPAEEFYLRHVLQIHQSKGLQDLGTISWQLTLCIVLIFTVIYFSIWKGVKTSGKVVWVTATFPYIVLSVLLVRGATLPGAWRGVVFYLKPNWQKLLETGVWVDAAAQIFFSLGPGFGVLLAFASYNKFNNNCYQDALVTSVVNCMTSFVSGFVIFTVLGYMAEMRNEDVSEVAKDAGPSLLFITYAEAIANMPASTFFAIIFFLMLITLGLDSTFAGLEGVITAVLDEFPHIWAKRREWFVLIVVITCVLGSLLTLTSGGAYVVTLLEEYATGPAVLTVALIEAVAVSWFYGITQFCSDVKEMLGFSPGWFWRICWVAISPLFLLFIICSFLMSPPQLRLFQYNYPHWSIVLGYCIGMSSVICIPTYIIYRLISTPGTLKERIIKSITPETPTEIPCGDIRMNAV

[4] = target: T2, Norepinephrine transporter (Rattus norvegicus, UniProt Q9WTR4); test: Binding affinity at the Norepinephrine transporter in rat frontal cortex by inhibition of 0.5 nM [3H]nisoxetine binding; assay type: tissue-based
T2 sequence (Q9WTR4 whole entry): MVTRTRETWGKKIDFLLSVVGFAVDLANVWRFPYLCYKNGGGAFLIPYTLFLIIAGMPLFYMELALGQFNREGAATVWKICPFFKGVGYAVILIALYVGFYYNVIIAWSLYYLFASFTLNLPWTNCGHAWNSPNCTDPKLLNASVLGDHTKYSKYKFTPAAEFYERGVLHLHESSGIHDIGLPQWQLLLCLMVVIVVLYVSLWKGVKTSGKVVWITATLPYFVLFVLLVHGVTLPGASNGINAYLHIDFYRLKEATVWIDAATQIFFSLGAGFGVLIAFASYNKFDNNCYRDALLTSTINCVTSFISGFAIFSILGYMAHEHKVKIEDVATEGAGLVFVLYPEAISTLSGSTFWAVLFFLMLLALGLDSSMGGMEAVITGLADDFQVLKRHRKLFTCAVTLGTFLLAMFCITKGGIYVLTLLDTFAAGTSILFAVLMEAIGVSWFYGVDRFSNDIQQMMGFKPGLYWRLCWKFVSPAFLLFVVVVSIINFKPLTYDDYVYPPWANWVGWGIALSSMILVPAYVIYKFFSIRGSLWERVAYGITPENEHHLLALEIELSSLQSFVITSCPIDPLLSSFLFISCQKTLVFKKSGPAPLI

[5] = target: Sodium-dependent serotonin transporter (Rattus norvegicus, UniProt P31652); test: Binding affinity at the Serotonin transporter in rat midbrain by inhibition of 0.5 nM [3H]-paroxetine binding; assay type: tissue-based
Sequence of Sodium-dependent serotonin transporter (P31652 whole entry): as the sequence (P31652 whole entry, looked up) above

[6] = target: T2, Norepinephrine transporter; test: Inhibition of [3H]NE uptake by rat frontal cortex Norepinephrine transporter; assay type: tissue-based
Method in brief: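 Rat frontal cortex synaptosomes were used at 10 mg/mL tissue with 5 nM final [3H]norepinephrine and 10 μM pargyline in Krebs phosphate buffer, pH 7.4. Incubation was 3 min at 30 °C, followed by filtration and scintillation counting. Nonspecific uptake was defined with 1 μM desipramine. Three or four experiments were run in triplicate, and Ki was derived by Cheng–Prusoff.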

[7] = target: T1, Sodium-dependent dopamine transporter; test: Inhibition of [3H]DA uptake by rat striatal dopamine transporter
Method in brief: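 Rat striatal crude synaptosomes were prepared from male Sprague–Dawley rats by 0.32 M sucrose homogenisation and centrifugation at 800g then 2000g. Each tube held 1.5 mg tissue, 0.5 nM [3H]dopamine and 10 μM pargyline in Krebs phosphate buffer, pH 7.4, with dextrose and ascorbate. Incubation was 3 min at 30 °C, followed by filtration and scintillation counting. Nonspecific uptake was defined with 1 μM mazindol. Three or four experiments were run in triplicate, and Ki was derived by Cheng–Prusoff.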

| Structure (SMILES) | Ratio [1] | IC50 [2] [nM] | Ratio [3] | IC50 [4] [nM] | IC50 [5] [nM] | Ki [6] [nM] | Ki [7] [nM] |
| --- | --- | --- | --- | --- | --- | --- | --- |
| CN1C2CCC1C(C(=O)OCc1ccccc1)C(OC(=O)c1ccccc1)C2 (centres undefined) | 81 | 257 | 1.2 | 20800 | 302 |  |  |
| Cc1ccc(C2CC3CCC(C2C(=O)Oc2ccccc2C)N3C)cc1 (centres undefined) | 1110 | 23.2 | 476 | 25700 | 11000 |  |  |
| CN1[C@H]2CC[C@@H]1[C@@H](C(=O)N1CCCC1)[C@@H](c1ccc(I)cc1)C2 | 2680 | 0.37 | 4670 | 991 | 1730 |  |  |
| CN1C2CCC1C(C(=O)Oc1ccccc1)C(OC(=O)c1ccccc1)C2 (centres undefined) | 277 | 112 | 301 | 31000 | 33700 |  |  |
| CON(C)C(=O)C1C(c2ccc(Cl)cc2)CC2CCC1N2C (centres undefined) | 646 | 0.85 | 852 | 549 | 724 |  |  |
| CN1C2CCC1C(C(=O)Oc1ccc(I)cc1)C(c1ccc(Cl)cc1)C2 (centres undefined) | 30 | 32.6 | 38 | 968 | 1230 |  |  |
| COC(=O)C1C(c2ccc(Br)cc2)CC2CCC1N2C (centres undefined) | 22 | 1.69 | 6 |  | 10.6 |  |  |
| COC(=O)[C@@H]1C2CC[C@H](C[C@@H]1c1ccccc1)N2C |  |  |  |  |  | 37.2 | 49.8 |
| CNC(=O)C1C(c2ccc(Cl)cc2)CC2CCC1N2C (centres undefined) | 128 | 12.4 | 106 | 1580 | 1310 |  |  |
| CN1C2CCC1C(C(=O)N1CCCCC1)C(c1ccc(Cl)cc1)C2 (centres undefined) | 252 | 6.95 | 499 | 1750 | 3470 |  |  |
| CN1C2CCC1C(C(=O)N1CCCO1)C(c1ccc(Cl)cc1)C2 (centres undefined) | 736 | 1.47 | 1680 | 1080 | 2470 |  |  |
| CN1C2CCC1C(C(=O)N1CCOCC1)C(c1ccc(Cl)cc1)C2 (centres undefined) | 2950 | 2.9 | 30600 | 8550 | 88800 |  |  |
| CN(C)C(=O)C1C(OC(=O)c2ccccc2)CC2CCC1N2C (centres undefined) | 58 | 127 | 1130 | 7330 | 144000 |  |  |
| CC(C)OC(=O)C1C(OC(=O)c2ccccc2)CC2CCC1N2C (centres undefined) |  |  |  | 30300 | 25200 |  |  |
| Cc1ccc(C2CC3CCC(C2C(=O)OC2CCCC2)N3C)cc1 (centres undefined) | 148 | 17.8 | 27 | 2630 | 485 |  |  |
| CN1C2CCC1C(C(=O)Oc1ccc(Cl)cc1)C(c1ccc(Cl)cc1)C2 (centres undefined) | 89 | 55 | 308 | 4880 | 16900 |  |  |
| CN1C2CCC1C(C(=O)N1CCCO1)C(c1ccc(I)cc1)C2 (centres undefined) | 476 | 0.75 | 173 | 357 | 130 |  |  |
| CN1C2CCC1C(C(=O)OC1CC1)C(c1ccc(Cl)cc1)C2 (centres undefined) | 245 | 0.96 | 175 | 235 |  |  |  |
| CON(C)C(=O)C1C(OC(=O)c2ccccc2)CC2CCC1N2C (centres undefined) | 66 | 60 | 469 | 3940 | 28200 |  |  |
| Cc1ccc(C2CC3CCC(C2C(=O)OC2CCC2)N3C)cc1 (centres undefined) | 1270 | 3.74 | 540 | 4740 | 2020 |  |  |
| CONC(=O)C1C(c2ccc(Cl)cc2)CC2CCC1N2C (centres undefined) | 826 | 10.7 | 4080 | 9910 | 43700 |  |  |
| COC(=O)C1C(c2ccc(Cl)c(Cl)c2)CC2CCC1N2C (centres undefined) |  | 0.79 | 4 | 18 | 3.13 |  |  |
| Cc1ccc(C2CC3CCC(C2C(=O)Oc2cccc(C)c2)N3C)cc1 (centres undefined) | 261 | 8.19 | 639 | 2140 |  |  |  |
| COC(=O)C1C(c2ccc(C)cc2)CC2CCC1N2C (centres undefined) |  | 1.71 |  | 60 |  | 8.42 | 7.02 |
| CON(C)C(=O)C1C(c2ccc(I)cc2)CC2CCC1N2C (centres undefined) | 95 | 1.08 | 68 | 103 | 73.9 |  |  |

| Structure (SMILES) | Ratio [1] | IC50 [2] [nM] | Ratio [3] | IC50 [4] [nM] | IC50 [5] [nM] | Ki [6] [nM] | Ki [7] [nM] |
| --- | --- | --- | --- | --- | --- | --- | --- |
| Cc1cccc(OC(=O)C2C(c3ccc(Cl)cc3)CC3CCC2N3C)c1 (centres undefined) | 293 | 9.37 | 230 | 2740 |  |  |  |
| COc1ccc(OC(=O)C2C(c3ccc(C)cc3)CC3CCC2N3C)cc1 (centres undefined) | 33 | 95.6 | 861 | 3150 | 82300 |  |  |
| Cc1ccc(C2CC3CCC(C2C(=O)Oc2ccc(Cl)cc2)N3C)cc1 (centres undefined) | 81 | 117 | 366 | 9520 | 42800 |  |  |
| COC(=O)C1C(c2ccc(Cl)c(C)c2)CC2CCC1N2C (centres undefined) | 45 | 0.81 | 13 | 36.2 | 10.5 |  |  |
| CN(C(=O)C1C(c2ccc(Cl)cc2)CC2CCC1N2C)c1ccccc1 (centres undefined) | 48 | 45.5 | 519 | 2200 | 23600 |  |  |
| CON(C)C(=O)C1C(c2ccc(C)cc2)CC2CCC1N2C (centres undefined) | 173 | 2.55 | 1330 | 442 | 3400 |  |  |
| Cc1ccc(OC(=O)C2C(c3ccc(Cl)cc3)CC3CCC2N3C)cc1 (centres undefined) | 45 | 27.4 | 44 | 1280 |  |  |  |
| COC(=O)C1C(c2ccc(N)c(I)c2)CC2CCC1N2C (centres undefined) | 984 | 1.35 | 89 | 1330 | 120 |  |  |
| Cc1ccc(C2CC3CCC(C2C(=O)N2CCOCC2)N3C)cc1 (centres undefined) | 2020 | 11.7 | > 8550 | 23600 | > 100000 |  |  |
| Cc1ccccc1OC(=O)C1C(c2ccc(Cl)cc2)CC2CCC1N2C (centres undefined) | 1220 | 3.91 | 965 | 4780 |  |  |  |
| CCCOC(=O)C1C(OC(=O)c2ccccc2)CC2CCC1N2C (centres undefined) | 31 | 196 | 23 | 6120 | 4520 |  |  |
| Cc1ccc(C2CC3CCC(C2C(=O)OC2CC2)N3C)cc1 (centres undefined) | 383 | 1.68 | 634 | 644 |  |  |  |
| CCN(CC)C(=O)C1C(c2ccc(C)cc2)CC2CCC1N2C (centres undefined) | 252 | 24.7 | 1370 | 6220 | 33900 |  |  |
| CC(C)OC(=O)C1C(c2ccccc2)CC2CCC1N2C (centres undefined) | 377 | 85.1 | 272 | 32000 | 23100 |  |  |
| Cc1ccc(OC(=O)C2C(c3ccc(C)cc3)CC3CCC2N3C)cc1 (centres undefined) | 50 | 81.2 | 197 | 4100 | 16000 |  |  |
| COc1ccc(OC(=O)C2C(c3ccc(Cl)cc3)CC3CCC2N3C)cc1 (centres undefined) | 21 | 71 | 277 | 1520 | 19700 |  |  |
| CCOC(=O)C1C(OC(=O)c2ccccc2)CC2CCC1N2C (centres undefined) | 51 | 195 | 30 | 10000 | 5800 |  |  |
| CN(C)C(=O)C1C(c2ccc(Cl)cc2)CC2CCC1N2C (centres undefined) | 683 | 1.38 | 782 | 942 | 1080 |  |  |
| CN1C2CCC1C(C(=O)Oc1ccccc1)C(c1ccccc1)C2 (centres undefined) | 251 | 76.7 | 1380 | 19300 | 106000 |  |  |
| CN1C2CCC1C(C(=O)OCCCc1ccccc1)C(OC(=O)c1ccccc1)C2 (centres undefined) | 33 | 147 | 2.5 | 4890 | 374 |  |  |
| CCN(CC)C(=O)C1C(c2ccc(Cl)cc2)CC2CCC1N2C (centres undefined) | 1010 | 5.48 | 1730 | 5530 | 9430 |  |  |
| CN1C2CCC1C(C(=O)N1CCC1)C(c1ccc(Cl)cc1)C2 (centres undefined) | 151 | 6.57 | 124 | 990 | 814 |  |  |
| CN1[C@H]2CC[C@@H]1[C@@H](C(=O)N1CCCC1)[C@@H](c1ccc(Cl)cc1)C2 | 2860 | 1.38 | 8980 | 3950 | 12400 |  |  |
| CN1C2CCC1C(C(=O)OCCc1ccccc1)C(OC(=O)c1ccccc1)C2 (centres undefined) | 110 | 181 | 3.4 | 19900 | 615 |  |  |
| CCC(CC)OC(=O)C1C(c2ccc(C)cc2)CC2CCC1N2C (centres undefined) | 180 | 19.1 | 236 | 3440 |  |  |  |
